# Measurements of several laboratories.
# Each line is one published result; the experiments were not run side by side.
# BTK: Tyrosine-protein kinase BTK (BTK, Homo sapiens, UniProt Q06187)
# BTK C481S: Tyrosine-protein kinase BTK (BTK, Homo sapiens, UniProt Q06187, C481S)
SMILES,target,observed,action,technique,tested at,endpoint,value
O=C(NCc1ncc(C(F)(F)F)cc1Cl)c1ccc2c(c1)C1(CCS(=O)(=O)CC1)[C@@H](C1CC1)N2S(=O)(=O)c1ccc(F)cc1,BTK,cell-free assay,,competition with immobilised ligand,1 µM,remaining binding,73%
Oc1cccc(-c2nc(N3CCOCC3)c3oc4ncccc4c3n2)c1,BTK,enzyme activity,inhibitor,,10 µM,remaining activity,82%
C=CC(=O)N1CCC[C@@H]1Cn1nc(-c2ccc(Oc3ccccc3)cc2F)c2c(N)ncnc21,BTK,enzyme activity,inhibitor,,,kinact/KI,1.9e+06 M⁻¹ s⁻¹
N#CCCc1ccc2c(c1)-c1[nH]c3ccc([N+](=O)[O-])cc3c1CC(=O)N2,BTK,cell-free assay,,,0.5 µM,remaining signal,94.6%
COc1cc(Nc2cnc(C#N)c(O[C@H](C)CN(C)C)n2)ncc1-c1cnn(C)c1,BTK,enzyme activity,inhibitor,radiometric,10 µM,remaining activity,60%
O=C1Nc2ccc(Cl)cc2C1=Cc1cc(Cl)c(O)c(Cl)c1,BTK,cell-free assay,,,0.5 µM,remaining signal,92.1%
Cc1cnc(NC2CCOCC2)nc1-n1cnc(C(=O)NC(CN)c2cc(F)cc(Cl)c2)c1 (stereo not drawn),BTK,enzyme activity,inhibitor,radiometric,1 µM,remaining activity,102%
CNCc1ccccc1-c1csc([C@H](C)Nc2nc(C)nc3cc(OC)c(OC)cc23)c1,BTK,cell-free assay,,competition with immobilised ligand,1 µM,remaining binding,89%
Cc1cc(NC(=O)c2cccc3cc(-c4cccc5[nH]nc(N)c45)ccc23)ccc1F,"Tyrosine-protein kinase BTK (BTK, Homo sapiens, UniProt Q06187, R28H)",enzyme activity,inhibitor,,0.1 µM,activity vs control,84%
CC(C)(C=C(C#N)C(=O)N1CCC[C@H]1Cn1nc(-c2ccc(Oc3ccccc3)cc2F)c2c(N)ncnc21)N1CCOCC1,BTK,enzyme activity,inhibitor,,,KI (inactivation),14 nM
C[C@@H]1CN(c2cc(-c3n[nH]c4ccc(OC5(C)CC5)cc34)ncn2)C[C@H](C)O1,BTK,cell-free assay,,competition with immobilised ligand,0.1 µM,remaining binding,73%
Nc1nc(Nc2ccccc2)sc1C(=O)c1c(F)cccc1F,BTK,enzyme activity,inhibitor,,10 µM,remaining activity,68%
COc1ccc(F)cc1C(=O)NCc1ccc(-c2nn([C@@H](C)C(F)(F)F)c(N)c2C(N)=O)cc1,BTK C481S,binding,,SPR,,koff,0.00013 s⁻¹
COc1ccc(COc2ccc(Cc3cnc(N)nc3N)cc2OC)cc1,BTK,cell-free assay,,,0.5 µM,remaining signal,104%
O=C(NCCCC1CCCCC1)c1ccc(CNC(=O)c2cnn(-c3ccccc3)c2C(F)(F)F)cc1,BTK,cell-free assay,,competition with immobilised ligand,0.1 µM,remaining binding,100%
CC(C)(C)c1nc(-c2cccc(NS(=O)(=O)c3c(F)cccc3F)c2F)c(-c2ccnc(N)n2)s1,BTK,enzyme activity,inhibitor,radiometric,1 µM,remaining activity,96%
Cc1sc(C(=O)NC2COC2)cc1-n1cc(NC(=O)Nc2c(F)cccc2Cl)cn1,BTK,enzyme activity,inhibitor,,10 µM,remaining activity,87.6%
Nc1ncnc2occ(-c3ccc(NC(=O)Nc4cc(C(F)(F)F)ccc4F)cc3)c12,BTK,cell-free assay,,,20 µM,remaining signal,26%
Nc1nc(NC2CCCCC2)sc1C(=O)c1ccccc1,BTK,enzyme activity,inhibitor,,10 µM,remaining activity,75%
NS(=O)(=O)c1cc(NC(=O)C2(c3ccccc3Cl)CC2)ccc1Oc1cccc(Cl)c1,BTK,cell-free assay,,competition with immobilised ligand,1 µM,remaining binding,88%
COc1cc(Cl)c(C(=O)N[C@@H](CN[C@H]2CC[C@@H](N)CC2)Cc2ccc(C#N)cc2)cc1-c1ccc(CN[C@H](C)c2ccc(C)cc2)o1,BTK,enzyme activity,inhibitor,,1 µM,remaining activity,114%
CNC(=O)c1ccc(Nc2ncc(C(F)(F)F)c(NCc3nccnc3N(C)S(C)(=O)=O)n2)cc1,BTK,cell-free assay,,competition with immobilised ligand,0.1 µM,remaining binding,83%
Cc1ccc(NC(=O)c2ccc(C)c(C(F)(F)F)c2)cc1C#Cc1nn(C2CCC(O)CC2)c2ncnc(N)c12 (stereo not drawn),BTK,cell-free assay,,,10 µM,remaining signal,10%
CN(C)CC#Cc1ccc(OCCCc2sc(N3CCc4cccc(C(=O)Nc5nc6ccccc6s5)c4C3)nc2C(=O)O)c(F)c1,BTK,cell-free assay,,competition with immobilised ligand,1 µM,remaining binding,96%
NC(=O)[C@H]1CCN(c2ncnc(N)c2F)C[C@@H]1N1CCC[C@@H](Nc2cc(Cl)cc(C(F)(F)F)c2)C1=O,BTK C481S,binding in cells,,,,residence time,16 min
Cc1noc([C@H]2C[C@@H](c3ccc(C(F)(F)F)cc3)CN(C(=O)N3CCS(=O)(=O)C3)C2)n1,BTK,cell-free assay,,competition with immobilised ligand,1 µM,remaining binding,96%
O=C(Nc1cnn(-c2csc(C(=O)NC3COC3)c2)c1)Nc1c(F)cccc1Cl,BTK,enzyme activity,inhibitor,,5 µM,remaining activity,89.3%
